The target of series [1] is T1, Sodium/nucleoside cotransporter 2 (Homo sapiens, UniProt O43868).
T1 sequence (O43868 whole entry): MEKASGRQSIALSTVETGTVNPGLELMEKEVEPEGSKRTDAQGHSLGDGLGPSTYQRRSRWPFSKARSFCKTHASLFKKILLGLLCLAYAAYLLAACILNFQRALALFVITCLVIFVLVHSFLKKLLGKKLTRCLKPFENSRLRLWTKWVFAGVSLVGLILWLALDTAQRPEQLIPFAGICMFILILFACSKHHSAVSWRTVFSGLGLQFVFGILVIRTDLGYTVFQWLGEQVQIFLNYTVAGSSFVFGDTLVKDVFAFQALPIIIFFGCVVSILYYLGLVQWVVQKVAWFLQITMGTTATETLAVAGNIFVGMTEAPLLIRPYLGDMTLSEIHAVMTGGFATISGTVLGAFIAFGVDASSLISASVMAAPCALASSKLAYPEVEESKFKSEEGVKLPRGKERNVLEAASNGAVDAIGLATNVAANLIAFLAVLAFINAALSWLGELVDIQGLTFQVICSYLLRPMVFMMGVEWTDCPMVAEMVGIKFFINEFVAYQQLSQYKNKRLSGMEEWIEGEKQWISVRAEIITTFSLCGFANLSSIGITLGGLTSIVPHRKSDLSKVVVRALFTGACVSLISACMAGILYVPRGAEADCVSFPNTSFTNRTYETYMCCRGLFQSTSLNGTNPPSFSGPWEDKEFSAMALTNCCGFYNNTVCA
Put plainly: Inhibition of human CNT2 expressed in African green monkey COS7 cells assessed as reduction of [14C]-inosine uptake by liquid scintillation counting analysis. Type of series: cell-based, COS-7. Summed up: (§1)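 COS-7 cells transiently transfected with hCNT2 in pCI-neo, assayed after 2 days. Pretreated in Na+-free choline buffer, 37 °C, 2×10 min. Uptake of 10 µM [14C]inosine for 30 min at 37 °C with 10 µM NBMPR, ±Na+, pH 7.4. Na+-dependent uptake set as 100%; lysate counted by scintillation. IC50 by nonlinear regression, ≥3 experiments; top concentration 100 µM.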

Series [2] in a line: Solubility of compound in JP2 at pH 6.8 after 1 hr at 37 degC. The class given is physicochemical. Particulars: JP2, pH 6.8. Summed up: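 Solubility measured in JP2, a 1:1 mix of pH 6.8 phosphate buffer and water, after incubation for 1 h at 37 °C.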
The target in series [3] is T2, Sodium/nucleoside cotransporter 2 (Rattus norvegicus) (UniProt Q62773).
T2 sequence (whole entry): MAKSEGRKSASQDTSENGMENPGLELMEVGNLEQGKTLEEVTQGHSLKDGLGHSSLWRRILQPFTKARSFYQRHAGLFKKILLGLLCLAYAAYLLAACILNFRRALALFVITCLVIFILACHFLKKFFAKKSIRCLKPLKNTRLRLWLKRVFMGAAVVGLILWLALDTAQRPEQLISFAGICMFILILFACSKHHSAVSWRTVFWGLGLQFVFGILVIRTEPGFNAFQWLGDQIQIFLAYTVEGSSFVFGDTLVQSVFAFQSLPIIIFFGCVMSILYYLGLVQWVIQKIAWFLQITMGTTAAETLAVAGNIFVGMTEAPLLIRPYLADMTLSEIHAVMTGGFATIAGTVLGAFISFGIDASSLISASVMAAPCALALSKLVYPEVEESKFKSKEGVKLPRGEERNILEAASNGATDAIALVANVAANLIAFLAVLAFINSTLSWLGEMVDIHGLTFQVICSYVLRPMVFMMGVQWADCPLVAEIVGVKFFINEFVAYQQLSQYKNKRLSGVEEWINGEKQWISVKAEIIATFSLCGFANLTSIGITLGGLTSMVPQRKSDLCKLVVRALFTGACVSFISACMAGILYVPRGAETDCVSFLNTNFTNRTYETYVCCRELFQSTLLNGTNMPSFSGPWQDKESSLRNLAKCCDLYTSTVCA
Put plainly: Inhibition of rat CNT2 expressed in African green monkey COS7 cells assessed as reduction of [14C]-inosine uptake at 100 uM by liquid scintillation counting analysis. Type of series: cell-based. As to conditions: COS-7.

Series [4] concerns the target T3, Sodium/nucleoside cotransporter 2 (Rattus norvegicus, UniProt Q62773).
T3 sequence (Q62773 whole entry): T2 sequence (whole entry)
Put plainly: Inhibition of rat CNT2 expressed in African green monkey COS7 cells assessed as reduction of [14C]-inosine uptake by liquid scintillation counting analysis. The class given is cell-based, COS-7. Summed up: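 rCNT2 transiently expressed in COS-7 cells, used 2 days post-transfection. 10 µM [14C]inosine uptake at 37 °C for 30 min in the presence of 10 µM NBMPR. Uptake run with Na+ or with choline replacing Na+, pH 7.4; the Na+-dependent difference defined 100% transport. Scintillation read-out; IC50 by nonlinear regression, ≥3 independent runs.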

Series [5] concerns the target T2, Sodium/nucleoside cotransporter 2 (Rattus norvegicus). Put plainly: Inhibition of rat CNT2 expressed in African green monkey COS7 cells assessed as reduction of [14C]-inosine uptake at 1000 uM by liquid scintillation counting analysis. The class given is cell-based. Particulars: COS-7. Summed up:
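rCNT2 cDNA in pCI-neo, transiently transfected into COS-7 cells and assayed 2 days later. Cells were pre-incubated twice for 10 min at 37 °C in Na+-free choline buffer, pH 7.4. Uptake of 10 µM [14C]/unlabeled inosine ran 30 min at 37 °C with 10 µM NBMPR. Na+-dependent uptake (Na+ minus choline buffer) was set as 100%, and percent inhibition was taken at 1000 µM.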

Series [6] addresses T4, Sodium/nucleoside cotransporter 2 (Homo sapiens) (UniProt O43868).
T4 sequence (whole entry): T1 sequence (O43868 whole entry)
The series can be described thus: Inhibition of human CNT2 expressed in African green monkey COS7 cells assessed as reduction of [14C]-inosine uptake at 100 uM by liquid scintillation counting analysis. The class given is cell-based. Particulars: COS-7. Summed up: as §1

Converted amounts (≈) assume the structure as drawn. The source made the active and inactive calls. The rule behind the calls is not given here.

With `COc1cc(-c2ccccc2)ccc1CNc1nc2c(N)ncnc2n1[C@@H]1O[C@H](CO)[C@@H](O)[C@H]1O`, the IC50 (in general, the concentration at which inhibition is half-maximal) in series [1] was 1.1 µM. In addition, the concentration in solution in series [2] (solubility at 1 h) was 4 µg/mL (≈ 8.36 µM). Moreover, the inhibition (as a rule, the percentage by which the read-out fell short of the control) in series [3] is “inactive”.
In the case of `CC(C)Oc1cc(-c2ccccc2)ccc1CNc1nc2c(N)ncnc2n1[C@@H]1O[C@H](CO)[C@@H](O)[C@H]1O`, the half-maximal inhibitory concentration (IC50) in series [1] is 9.3 µM. Also, in series [3], the inhibition entry was “inactive”.
On to `Nc1ncnc2c1nc(NCc1ccc(-c3cccnc3)cc1)n2[C@@H]1O[C@H](CO)[C@@H](O)[C@H]1O`, for which the results for the IC50 in series [1] and in series [4] were 1 µM and > 100 µM, respectively. The inhibition in series [3] was 11%.
On to `O=c1[nH]cnc2c1nc(NCc1ccc(-c3ccccc3)c(OCCCCO)c1)n2[C@@H]1O[C@H](CO)[C@@H](O)[C@H]1O`, for which the results for the IC50 in series [1] and in series [4] were 20.1 µM and > 1000 µM, respectively. Moreover, the inhibition in series [5] turned out to be 18%.
As for `CCCOc1cc(-c2ccccc2)ccc1CNc1nc2c(N)ncnc2n1[C@@H]1O[C@H](CO)[C@@H](O)[C@H]1O`, the inhibition entry in series [6] and in series [3] was “inactive” throughout.
Take `NC(=O)COc1cc(CNc2nc3c(N)ncnc3n2[C@@H]2O[C@H](CO)[C@@H](O)[C@H]2O)ccc1-c1ccccc1`: the IC50 in series [1] was 5.5 µM; in series [4] it was > 100 µM. Besides, the inhibition in series [3] was < 5%.
Turning to `CCOc1cc(CNc2nc3c(N)ncnc3n2[C@@H]2O[C@H](CO)[C@@H](O)[C@H]2O)ccc1-c1ccccc1`, the IC50 in series [1] was determined as 2.3 µM. Also, the concentration in solution in series [2] (solubility at 1 h) came to 121 µg/mL (≈ 246 µM). The inhibition entry in series [3] was “inactive”.
Consider `CC(C)Oc1cc(CNc2nc3c(N)ncnc3n2[C@@H]2O[C@H](CO)[C@@H](O)[C@H]2O)ccc1-c1ccccc1`, for which the IC50 in series [1] turned out to be 10.4 µM. In addition, the inhibition result in series [3] was “inactive”.
On to `COC(=O)COc1cc(CNc2nc3c(N)ncnc3n2[C@@H]2O[C@H](CO)[C@@H](O)[C@H]2O)ccc1-c1ccccc1`, for which the IC50 in series [1] was found to be 3.3 µM. Besides, in series [3], the inhibition entry was “inactive”.
`Nc1ncnc2c1nc(NCc1ccc(-c3ccncc3)cc1)n2[C@@H]1O[C@H](CO)[C@@H](O)[C@H]1O`: the half-inhibitory concentration (IC50) in series [1] was found to be 2.7 µM. Moreover, in series [3], the inhibition result is “inactive”.
As for `Nc1ncnc2c1nc(NCc1ccc(-c3ccccc3)cc1)n2[C@@H]1O[C@H](CO)[C@@H](O)[C@H]1O`, the concentration in solution in series [2] (solubility at 1 h) came to 3 µg/mL (≈ 6.69 µM). For the same molecule, the inhibition result in series [3] was “inactive”.
Take `Nc1ncnc2c1nc(NCc1ccc(-c3ccccc3)c(O)c1)n2[C@@H]1O[C@H](CO)[C@@H](O)[C@H]1O`: the IC50 in series [1] is 1.2 µM. Further, the inhibition entry in series [3] was “inactive”.
Consider `CCOc1cc(-c2ccccc2)ccc1CNc1nc2c(N)ncnc2n1[C@@H]1O[C@H](CO)[C@@H](O)[C@H]1O`, for which, in series [1], the IC50 turned out to be 5.4 µM. The solubility (in general, how much of the substance goes into solution per volume) at 1 h in series [2] came to 2 µg/mL (≈ 4.06 µM). Moreover, the inhibition result in series [3] was “inactive”.
Turning to `Nc1ncnc2c1nc(NCc1ccc(-c3ccccc3)cc1O)n2[C@@H]1O[C@H](CO)[C@@H](O)[C@H]1O`, in series [1], the IC50 is 1.3 µM. Besides, the inhibition result in series [3] is “inactive”.
`Nc1ncnc2c1nc(NCc1ccc(-c3ccccc3)c(OCCCO)c1)n2[C@@H]1O[C@H](CO)[C@@H](O)[C@H]1O`: the half-maximal inhibitory concentration (IC50) was 1.1 µM in series [1] and 45.1 µM in series [4].
For `Nc1ncnc2c1nc(NCc1ccc(-c3ccccc3)c(OCCCCCO)c1)n2[C@@H]1O[C@H](CO)[C@@H](O)[C@H]1O`, the figures for the IC50 in series [1] and in series [4] were 1.6 µM and 60 µM, respectively.
Consider `Nc1ncnc2c1nc(NCc1ccc(-c3ccccn3)cc1)n2[C@@H]1O[C@H](CO)[C@@H](O)[C@H]1O`, for which the IC50 in series [1] was determined as 1.5 µM. In addition, the inhibition result in series [3] is “inactive”.
Regarding `Nc1ncnc2c1nc(NCc1ccc(-c3ccccc3)c(OCCO)c1)n2[C@@H]1O[C@H](CO)[C@@H](O)[C@H]1O`, the results for the IC50 in series [1] and in series [4] were 3.1 µM and > 100 µM, respectively. In series [3], the inhibition is 49%.
As to `COc1cc(CNc2nc3c(N)ncnc3n2[C@@H]2O[C@H](CO)[C@@H](O)[C@H]2O)ccc1-c1ccccc1`, the half-maximal inhibitory concentration (IC50) in series [1] was 1.3 µM. Also, the solubility at 1 h in series [2] was determined as 215 µg/mL (≈ 449 µM). The inhibition entry in series [3] was “inactive”.
For the molecule `CCCOc1cc(CNc2nc3c(N)ncnc3n2[C@@H]2O[C@H](CO)[C@@H](O)[C@H]2O)ccc1-c1ccccc1`, in series [1], the IC50 is 5.2 µM. Further, the inhibition result in series [3] was “inactive”.

The values are drawn from ChEMBL document CHEMBL3808276, “Identification of Adenine and Benzimidazole Nucleosides as Potent Human Concentrative Nucleoside Transporter 2 Inhibitors: Potential Treatment for Hyperuricemia and Gout” (J Med Chem, 2016).
